NadD inh: NadD (S. aureus) enzyme inhibition; purified NadD enzyme, colorimetric absorbance read-out; inhibition, % at 20 µM; 360,000 tested, 0.78% active; AID 602399; in the data active = inhibition above about 26%
DNMT1 inh: inhibitors of human DNMT1; 360,000 tested, 0.83% active; inhibition (reported as % activation of signal), % at 10 µM; P26358; DNMT1 molecular beacon, Hinp1I cleavage, fluorescence; in the data active = inhibition above about 50%
Scp1 inh: inhibitors of human Scp-1 phosphatase; Q9GZU7; Recombinant Scp1, phosphopeptide, malachite green phosphate absorbance; inhibition, % at 20 µM; 340,000 tested, 0.88% active; AID 493091;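 active = inhibition above about 50% at 20 µM, limit read from the data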;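 also: plate controls were DMSO wells with enzyme for no effect and wells lacking enzyme for full effect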
Target sequence (Q9GZU7 76-261 limits assumed): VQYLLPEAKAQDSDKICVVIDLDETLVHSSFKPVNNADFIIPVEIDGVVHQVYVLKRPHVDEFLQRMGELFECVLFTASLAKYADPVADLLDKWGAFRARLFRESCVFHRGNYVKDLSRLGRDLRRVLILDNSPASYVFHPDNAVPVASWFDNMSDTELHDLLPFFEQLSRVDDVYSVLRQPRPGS
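Material: truncated SCP-1 phosphatase (76-261aa) / Buffer or medium: 50 mM Tris acetate pH 5.5, 0.005% Tween-20, 10 mM MgCl2 / Compound dosing: one concentration, 20 µM, with 1.0% DMSO / Incubation: 45 min room-temperature reaction, 5 min colour, 30 min stabiliser / Detection: colorimetric free-phosphate detection, absorbance 630 nm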
SUMO1-SIM PPI: alters human SUMO1 binding to SIM partners; AID 602429; SUMO1 binding to a labelled peptide, TR-FRET, 1 h; 360,000 tested, 0.33% active; inhibition, % at 20 µM; P63165; in the data active = inhibition above about 37%
Target sequence (P63165 whole entry, looked up): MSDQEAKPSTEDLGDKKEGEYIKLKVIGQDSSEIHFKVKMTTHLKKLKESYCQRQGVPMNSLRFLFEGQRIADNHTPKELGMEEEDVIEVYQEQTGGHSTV
LMPTP block: blocks human LMPTP phosphatase | P24666 | recombinant LMPTP-A, OMFP fluorogenic substrate, fluorescence intensity | inhibition, % at 20 µM | 360,000 tested, 0.22% active;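 active = compounds that cut the enzyme signal by at least half of the control window in the single-dose screen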;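 also: plate controls were DMSO wells with enzyme plus substrate for no effect and substrate without enzyme for full effect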
Target sequence (P24666 whole entry, looked up): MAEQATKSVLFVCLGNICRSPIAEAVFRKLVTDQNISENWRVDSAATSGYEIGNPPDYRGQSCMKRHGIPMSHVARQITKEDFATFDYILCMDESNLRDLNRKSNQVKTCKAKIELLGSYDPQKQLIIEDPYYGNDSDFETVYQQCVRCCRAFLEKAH
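Assay system: LMPTP-A enzyme. Input: 0.625 nM LMPTP-A final. Probe or stimulus: 400 µM OMFP. Compound dosing: single 20 µM dose. Schedule: 50 min dark incubation at room temperature. Detection: fluorescence intensity of OMFP turnover product. Read-out: percent inhibition versus substrate-only and uninhibited controls. Benchmarks: no-enzyme low control, uninhibited high control.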
STEP block: blocks human striatal-enriched tyrosine phosphatase; AID 588621; inhibition, % at 20 µM; P54829; 360,000 tested, 0.25% active; recombinant STEP, OMFP fluorogenic substrate, fluorescence;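 active = inhibition at 20 µM, scaled per plate between control wells, above about 37%, limit read from the data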;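 also: 0% = DMSO with enzyme and substrate and 100% = substrate only without enzyme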
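Assay system: isolated STEP enzyme / Timing: 20 min at room temperature, dark / Doses: 20 µM, 1% DMSO / Technique: fluorescence intensity, excitation 480 nm, emission 540 nm / Reagent: fluorogenic phosphatase substrate OMFP at 25 µM final / Measure: percent inhibition scaled to no-enzyme and uninhibited-enzyme controls, plate-pattern corrected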
DNMT1 interf DR: shows spectral interference in the DNMT1 beacon assay; 200 tested, under 10 active; shares compounds with DNMT1 inh; IC50, µM; molecular beacon fluorescence, spectral interference counter-screen; call rule not given here
DNMT1 inh conf: confirmation of human DNMT1 inhibitors | 2,300 tested, 8% active | DNMT1 molecular beacon HinP1I cleavage, fluorescence | shares compounds with DNMT1 inh | inhibition, % at 10 µM;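 active = average inhibition of at least 30% in the single-concentration confirmation test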
Beacon interf: shows spectral interference in the DNMT1 beacon assay. shares compounds with DNMT1 inh. DNMT1 molecular beacon spectral interference counterscreen, fluorescence 485/520. activation (fluorescence interference), % at 10 µM. 2,300 tested, 1% active;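 active = activation of at least 30% at 10 µM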;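 also: DNMT1 catalytic domain with a HinP1I cleavage step and a FAM/dabcyl DNA beacon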
The depositor's hits bear a star; x = no result shown. Hits are enriched below; roughly 2.4% of the tested compounds scored in any of these assays.

SMILES | NadD inh | DNMT1 inh | Scp1 inh | SUMO1-SIM PPI | LMPTP block | STEP block | DNMT1 inh conf | Beacon interf | others
CN1CCN(c2ccc(Cl)cc2NC(=O)c2ccc(S(=O)(=O)N(C)C)cc2)CC1 | -7 | -3 | -2 | -3 | 0 | 0 | x | x
O=[N+]([O-])c1ccc(/C=N/n2c(-c3ccccc3)n[nH]c2=S)cc1 | 6 | 0 | -4 | -22 | -2 | 2 | x | x
CCCCN1C(=O)/C(=C/C=C2/CC(C)(C)CN2C)SC1=S | 3 | 76* | 5 | -142 | 17 | -33 | 81* | 85*
Oc1[nH]c2ccccc2c1N=Nc1ccccc1 | -5 | -2 | -5 | -6 | 2 | -4 | x | x
NC(=O)CC(NC(=O)Cc1cccc2ccccc12)c1ccc(NC2CCCCC2)c([N+](=O)[O-])c1 (stereo unspecified) | 12 | 64* | -2 | -4 | 0 | 8 | 2 | 4
CCCN(CC(=O)Nc1ccccc1OC)C(=O)c1ccc(S(=O)(=O)Nc2ccccc2)cc1 | 3 | 62* | -4 | -4 | -1 | -2 | 1 | -8
S=C(c1ccc(Cl)cc1)N1CCN(Cc2ccccc2)CC1 | -1 | 0 | -5 | -2 | 1 | 2 | x | x
CSCCC(NS(=O)(=O)c1ccc(Cl)cc1)C(=O)OCC(=O)c1ccc(F)cc1 (stereo unspecified) | -11 | -5 | -9 | 1 | 0 | -1 | x | x
O=C1c2ccccc2C(c2nnnn2Cc2ccccc2)N1Cc1ccco1 (stereo unspecified) | -4 | x | x | 6 | -1 | x | x | x
Cc1cc(C(F)(F)F)c(C#N)c(SCC(=O)Nc2nc3ccccc3s2)n1 | -7 | 83* | -7 | -1 | -1 | -4 | 23 | 11
CCOC(=O)C1=C(c2ccccc2)N=c2s/c(=C\c3ccco3)c(=O)n2C1c1cccs1 (stereo unspecified) | 14 | 58* | 29 | 1 | 5 | 4 | 9 | 5
COc1cccc(Cn2cnc3c(NS(=O)(=O)c4ccc(Cl)cc4Cl)c(C)c(C)cc32)c1 | 26 | -10 | -2 | -1 | 4 | 0 | x | x
CC(=O)Oc1cccc(/C=c2\sc3nc(-c4ccco4)nn3c2=O)c1 | 2 | 61* | 14 | 26 | -1 | 2 | 2 | 2
Cc1ccc(N(C(=O)c2snc(C(N)=O)c2N)C(C(=O)NCCC(C)C)c2ccco2)cc1 (stereo unspecified) | -3 | -6 | -9 | -5 | 2 | 1 | x | x
C=CCn1c(SCc2csc(-c3ccc(C)cc3)n2)nnc1-c1ccccc1OC | 6 | -2 | 7 | -5 | 1 | 1 | x | x
CC(C)OCCCNC(=O)CN1C(=O)CSc2ccc(S(=O)(=O)N3CCCCC3)cc21 | -2 | 69* | -1 | 9 | -2 | -2 | 8 | -2
Cc1ccc(C(=O)OCC(=O)NCc2ccco2)s1 | -2 | 58* | 39 | 0 | 4 | 0 | 1 | -1
CCCc1c(C(=O)N/N=C/C=C/c2ccccc2)nnn1-c1nonc1N | -2 | 51* | x | 15 | 1 | 5 | 2 | 6
COc1ccccc1OCCSc1nc2ccccc2n1CCC(=O)O | 0 | 10 | 9 | 9 | -1 | -1 | x | x
O=C(CNC(=O)/C=C/c1ccco1)N=Nc1c(O)[nH]c2ccccc12 | 34* | 93* | 93* | 105* | 72* | 98* | 82* | -3 | DNMT1 interf DR=>99
O=C(c1ncc[nH]1)c1cccs1 | 8 | 1 | -15 | -1 | -3 | 1 | x | x
CC(C)c1ccc(C(C(=O)NC2CCCCC2)N(C(=O)c2ccccn2)c2cccnc2)cc1 (stereo unspecified) | 1 | 2 | 5 | -3 | 3 | -1 | x | x
Cc1oc2c(c1C(=O)c1ccc(Cl)cc1)C(=O)C(=O)c1ccccc1-2 | 10 | 74* | 0 | 16 | 2 | 10 | 21 | -9 | DNMT1 interf DR=>99
Nc1nc(CCl)nc(N(c2ccccc2)c2ccccc2)n1 | 0 | -2 | -11 | 3 | -2 | 0 | x | x
C=CCn1c(=NC(=O)C2CCCCC2)sc2cc(NC(C)=O)ccc21 | -8 | 51* | -13 | -7 | 0 | 1 | 0 | -3
SMILES | NadD inh | DNMT1 inh | Scp1 inh | SUMO1-SIM PPI | LMPTP block | STEP block | DNMT1 inh conf | Beacon interf | others
C=CCn1c(SCC(=O)NC(=O)NCc2ccco2)nc2sc(CC)cc2c1=O | -1 | 62* | 39 | 3 | 10 | 3 | 6 | 2
O=[N+]([O-])c1ccc(/C=N/NC(=S)Nc2ccc(Cl)cc2Cl)s1 | 8 | 60* | 12 | 9 | 13 | 4 | 5 | -3
O=C(N/N=C/c1ccc(F)cc1)c1c(O)c2ccccc2[nH]c1=O | 9 | 54* | -4 | 2 | 8 | 2 | 3 | -6
COc1ccc2c(CN3CCN(c4ccc(Cl)c(Cl)c4)CC3)cc(=O)oc2c1 | 0 | 3 | x | 0 | 3 | 2 | x | x
COc1ccc(OCCCC(=O)OCC(=O)c2ccc3c(c2)NC(=O)CO3)cc1 | -5 | -11 | -5 | 7 | 3 | 1 | x | x
COc1ccccc1-c1nc2s/c(=C\c3cccs3)c(=O)n2n1 | -7 | 3 | -5 | -11 | 2 | 8 | x | x
Cc1cc(C)n2c(SCC(O)=C(C#N)c3nc4ccccc4[nH]3)nnc2n1 | 25 | 25 | 33 | 18 | 37 | 0 | x | x
c1cnc2nc3c4ccccc4c4ccccc4c3nc2c1 | 10 | 52* | 13 | 36 | 8 | -2 | -1 | 0
O=P(CCCO)(Cc1ccccc1)Cc1ccccc1 | -6 | 3 | -8 | 6 | -2 | 0 | x | x
O=C(O)c1cccc(-n2cccc2C=C2C(=O)c3ccccc3C2=O)c1 | 1 | 49 | 31 | 4 | 3 | 9 | x | x
O=C1c2sccc2-c2cccc3cccc1c23 | -9 | 66* | x | -25 | 2 | 0 | 65* | 3 | DNMT1 interf DR=>99
O=C(Cc1cccc(NC(=O)C2CCN(C(=O)CCc3ccccc3)CC2)c1)Nc1cccc(C(=O)N2CCCCC2)c1 | 6 | -2 | 1 | 2 | 0 | 0 | x | x
Oc1[nH]c2ccccc2c1N=Nc1ccc(F)cc1 | -3 | 63* | -7 | -9 | 1 | -9 | 31* | 29 | DNMT1 interf DR=20*
CC1=NN(c2nc(N)nc(/C(C#N)=C/c3ccc([N+](=O)[O-])o3)n2)C(C)(C)C1 | 13 | 54* | 64* | -13 | 3 | 7 | 2 | 0
N#Cc1nnn(-c2ccc(Cl)cc2)c1N | 4 | 90* | -3 | -6 | -1 | 0 | 0 | 1
O=C(COc1cc(F)ccc1[N+](=O)[O-])NCCCc1ccccc1 | -3 | -1 | -8 | -12 | -1 | -1 | x | x
Cc1cc(=O)oc2cc(OCC(=O)N/N=C/c3ccccc3O)ccc12 | 0 | 61* | 28 | 28 | 39 | 26 | 1 | -2

Compound activity as filed in PubChem BioAssay.
